The source made the active and inactive calls.
Assays:
[1] = tested on: Mycolicibacterium smegmatis MC2 155; assay: Inhibition of STPK in Mycobacterium smegmatis MC2 155 expressing aminoglycoside phophotransferase-8 assessed as growth inhibition at 50 nmol/disk after 18 hrs in presence of kanamycin by paper disk method
[2] = tested on: Mycolicibacterium smegmatis; assay: Antimycobacterial activity against Mycobacterium smegmatis atR33 assessed as decrease in drug resistance development at 10 ug/disc after 2 to 3 days by paper disc method; type: functional, organism-based
Method in brief: (§1)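 Mutant M. smegmatis strains were grown in Middlebrook 7H9/OADC/Tween/glycerol to OD600 1.2. Cultures were diluted 1:9:10 (culture:water:M290) and overlaid on M290 agar. Commercial or impregnated paper discs were applied and plates incubated 2–3 days at 37 °C. Inhibition halos were measured to 1 mm, run in triplicate, mean ± SD.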

[3] = tested on: Mycolicibacterium smegmatis; assay: Antimycobacterial activity against Mycobacterium smegmatis atR37 assessed as decrease in drug resistance development at 10 ug/disc after 2 to 3 days by paper disc method; type: functional, organism-based
Method in brief: (§2)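 Drug-resistant M. smegmatis mc2 155 mutants, isolated on M290 agar with 3.5-4× MIC of compound and resistance re-confirmed, grown in Middlebrook 7H9 (OADC, 0.1% Tween-80, 0.4% glycerol) to OD600 1.2. Diluted 1:9:10 culture:water:M290 and poured as top layer on M290 agar. Impregnated paper discs applied; 37 °C for 2–3 days. Halos measured to nearest 1 mm; triplicates, mean ± SD versus control strain.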

[4] = tested on: Mycolicibacterium smegmatis; assay: Antimycobacterial activity against Mycobacterium smegmatis atR9 assessed as decrease in drug resistance development at 10 ug/disc after 2 to 3 days by paper disc method; type: functional, organism-based; method in brief: as §2
[5] = tested on: Mycolicibacterium smegmatis; assay: Antimycobacterial activity against Mycobacterium smegmatis atR10 assessed as decrease in drug resistance development at 10 ug/disc after 2 to 3 days by paper disc method; type: functional, organism-based; method in brief: as §1
[6] = tested on: Mycolicibacterium smegmatis; assay: Antimycobacterial activity against Mycobacterium smegmatis atR10 assessed as decrease in drug resistance development at 10 nmol/disc after 2 to 3 days by paper disc method; type: functional, organism-based; method in brief: as §1
[7] = tested on: Mycolicibacterium smegmatis; assay: Antimycobacterial activity against Mycobacterium smegmatis atR17 assessed as decrease in drug resistance at 10 nmol/disc after 2 to 3 days by paper disc method; type: functional, organism-based; method in brief: as §1
[8] = tested on: Mycolicibacterium smegmatis MC2 155; assay: Inhibition of STPK in Mycobacterium smegmatis MC2 155 expressing aminoglycoside phophotransferase-8 assessed as growth inhibition at 100 nmol/disk after 18 hrs in presence of kanamycin by paper disk method
[9] = tested on: Mycobacterium tuberculosis; assay: Antimycobacterial activity against Mycobacterium tuberculosis H37Rv in liquid medium; type: functional
Method in brief: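 M. tuberculosis H37Rv; MIC determined in liquid medium on the automated Bactec MGIT 960 system.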

[10] = tested on: Mycolicibacterium smegmatis; assay: Antimycobacterial activity against Mycobacterium smegmatis MC2 155 in liquid medium after 48 hrs by two-fold serial dilution method; type: functional; details: MC2 155, 48 h
Method in brief: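 M. smegmatis mc2 155 grown overnight in Lemco-Tw broth, diluted 1:200 in fresh broth. […] Top wells could carry 4% DMSO. Incubated 48 h at 37 °C with shaking at 250 rpm. MIC is the lowest concentration with no visible growth.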

[11] = tested on: Mycolicibacterium smegmatis; assay: Antimycobacterial activity against Mycobacterium smegmatis MC2 155 in solid medium by two-fold serial dilution method; type: functional
Method in brief: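 M290 soybean-casein agar plates carried two-fold compound dilutions, 8–64 or 8–128 µg/ml, some with extra 20 or 25 µg/ml plates.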

[12] = tested on: Mycolicibacterium smegmatis; assay: Antimycobacterial activity against Mycobacterium smegmatis atR9 in liquid medium after 48 hrs by two-fold serial dilution method; type: functional; details: atR9, 48 h
Method in brief: (§3)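 M. smegmatis resistant mutants were isolated on M290 agar containing 3.5-4× MIC of the test compound at 30°C and resistance was reconfirmed. MIC was then run in Lemco-Tw broth (Tween-80 0.05%). An overnight culture was diluted 1:200, and two-fold serial dilutions in DMSO were added. Plates were incubated at 37°C and 250 rpm for 48 h. MIC was read as the lowest concentration with no visible growth.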

[13] = tested on: Mycolicibacterium smegmatis; assay: Antimycobacterial activity against Mycobacterium smegmatis atR14 in liquid medium after 48 hrs by two-fold serial dilution method; type: functional; details: atR14, 48 h; method in brief: as §3
[14] = tested on: Mycolicibacterium smegmatis; assay: Antimycobacterial activity against Mycobacterium smegmatis atR17 in liquid medium after 48 hrs by two-fold serial dilution method; type: functional; details: atR17, 48 h; method in brief: as §3
[15] = tested on: Mycolicibacterium smegmatis; assay: Antimycobacterial activity against Mycobacterium smegmatis atR19 in liquid medium after 48 hrs by two-fold serial dilution method; type: functional; details: atR19, 48 h; method in brief: as §3
[16] = tested on: Mycolicibacterium smegmatis; assay: Antimycobacterial activity against Mycobacterium smegmatis atR1 in liquid medium after 48 hrs by two-fold serial dilution method; type: functional; details: atR1, 48 h; method in brief: as §3
[17] = tested on: Mycolicibacterium smegmatis; assay: Antimycobacterial activity against Mycobacterium smegmatis atR8 in liquid medium after 48 hrs by two-fold serial dilution method; type: functional; details: atR8, 48 h; method in brief: as §3
[18] = tested on: Mycolicibacterium smegmatis; assay: Antimycobacterial activity against Mycobacterium smegmatis atR10 in liquid medium after 48 hrs by two-fold serial dilution method; type: functional; details: atR10, 48 h; method in brief: as §3
[19] = tested on: Mycolicibacterium smegmatis; assay: Antimycobacterial activity against Mycobacterium smegmatis atR11 in liquid medium after 48 hrs by two-fold serial dilution method; type: functional; details: atR11, 48 h; method in brief: as §3
[20] = tested on: Mycolicibacterium smegmatis; assay: Antimycobacterial activity against Mycobacterium smegmatis atR33 in liquid medium after 48 hrs by two-fold serial dilution method; type: functional; details: atR33, 48 h; method in brief: as §3
[21] = tested on: Mycolicibacterium smegmatis; assay: Antimycobacterial activity against Mycobacterium smegmatis atR37 in liquid medium after 48 hrs by two-fold serial dilution method; type: functional; details: atR37, 48 h; method in brief: as §3
[22] = tested on: Mycolicibacterium smegmatis; assay: Antimycobacterial activity against Mycobacterium smegmatis atR40 in liquid medium after 48 hrs by two-fold serial dilution method; type: functional; details: atR40, 48 h; method in brief: as §3
[23] = tested on: Mycolicibacterium smegmatis; assay: Antimycobacterial activity against Mycobacterium smegmatis atR2 in liquid medium after 48 hrs by two-fold serial dilution method; type: functional; details: atR2, 48 h; method in brief: as §3
[24] = tested on: Mycolicibacterium smegmatis; assay: Antimycobacterial activity against Mycobacterium smegmatis atR1 assessed as decrease in drug resistance development at 300 nmol/disc after 2 to 3 days by paper disc method; type: functional, organism-based; method in brief: as §1
[25] = tested on: Mycolicibacterium smegmatis; assay: Antimycobacterial activity against Mycobacterium smegmatis atR2 assessed as decrease in drug resistance development at 300 nmol/disc after 2 to 3 days by paper disc method; type: functional, organism-based; method in brief: as §1
[26] = tested on: Mycolicibacterium smegmatis; assay: Antimycobacterial activity against Mycobacterium smegmatis atR11 assessed as decrease in drug resistance development at 300 nmol/disc after 2 to 3 days by paper disc method; type: functional, organism-based; method in brief: as §1
[27] = tested on: Mycolicibacterium smegmatis; assay: Antimycobacterial activity against Mycobacterium smegmatis atR8 assessed as decrease in drug resistance development at 300 nmol/disc after 2 to 3 days by paper disc method; type: functional, organism-based; method in brief: as §2
[28] = tested on: Mycolicibacterium smegmatis; assay: Antimycobacterial activity against Mycobacterium smegmatis atR10 assessed as decrease in drug resistance development at 300 nmol/disc after 2 to 3 days by paper disc method; type: functional, organism-based; method in brief: as §1
[29] = tested on: Mycolicibacterium smegmatis; assay: Antimycobacterial activity against Mycobacterium smegmatis atR14 assessed as decrease in drug resistance development at 300 nmol/disc after 2 to 3 days by paper disc method; type: functional, organism-based; method in brief: as §1
[30] = tested on: Mycolicibacterium smegmatis; assay: Antimycobacterial activity against Mycobacterium smegmatis atR17 assessed as decrease in drug resistance development at 300 nmol/disc after 2 to 3 days by paper disc method; type: functional, organism-based; method in brief: as §1
[31] = tested on: Mycolicibacterium smegmatis; assay: Antimycobacterial activity against Mycobacterium smegmatis atR19 assessed as decrease in drug resistance development at 300 nmol/disc after 2 to 3 days by paper disc method; type: functional, organism-based; method in brief: as §1
[32] = tested on: Mycolicibacterium smegmatis; assay: Antimycobacterial activity against Mycobacterium smegmatis atR33 assessed as decrease in drug resistance development at 300 nmol/disc after 2 to 3 days by paper disc method; type: functional, organism-based; method in brief: as §1
[33] = tested on: Mycolicibacterium smegmatis; assay: Antimycobacterial activity against Mycobacterium smegmatis atR37 assessed as decrease in drug resistance development at 300 nmol/disc after 2 to 3 days by paper disc method; type: functional, organism-based; method in brief: as §2
[34] = tested on: Mycolicibacterium smegmatis; assay: Antimycobacterial activity against Mycobacterium smegmatis atR40 assessed as decrease in drug resistance development at 300 nmol/disc after 2 to 3 days by paper disc method; type: functional, organism-based; method in brief: as §2
[35] = tested on: Mycolicibacterium smegmatis; assay: Antimycobacterial activity against Mycobacterium smegmatis atR8 assessed as decrease in drug resistance development at 200 nmol/disc after 2 to 3 days by paper disc method; type: functional, organism-based; method in brief: as §2
[36] = tested on: Mycolicibacterium smegmatis; assay: Antimycobacterial activity against Mycobacterium smegmatis atR9 assessed as decrease in drug resistance development at 200 nmol/disc after 2 to 3 days by paper disc method; type: functional, organism-based; method in brief: as §2
[37] = tested on: Mycolicibacterium smegmatis; assay: Antimycobacterial activity against Mycobacterium smegmatis atR10 assessed as decrease in drug resistance development at 200 nmol/disc after 2 to 3 days by paper disc method; type: functional, organism-based; method in brief: as §1
[38] = tested on: Mycolicibacterium smegmatis; assay: Antimycobacterial activity against Mycobacterium smegmatis atR17 assessed as decrease in drug resistance development at 200 nmol/disc after 2 to 3 days by paper disc method; type: functional, organism-based; method in brief: as §1

CCCCCCCNc1nnc2ncc(Sc3ccccc3)n2n1
12 mm: inhibition zone (IZ) [1]

C[C@@H](O)[C@H]1C(=O)N2C(C(=O)O)=C(SCCNC=N)C[C@H]12
inactive: Activity [2] | Activity [3] | Activity [4] | Activity [5]

O=C1c2c(O)ccc(O)c2C(=O)c2c(NCCNCCO)ccc(NCCNCCO)c21
inactive: Activity [6] | Activity [7]

Cc1cc(C)n(-c2nnc3ncc(SCc4ccccc4)n3n2)n1
3 µM: MIC [9]
59.3 µM: MIC [11]
> 64 µg/mL: MIC [12] | MIC [13] | MIC [14] | MIC [15] | MIC [16] | MIC [17] | MIC [18] | MIC [19] | MIC [20] | MIC [21] | MIC [22] | MIC [23]
94.8 µM: MIC [10]
inactive: Activity [24] | Activity [25] | Activity [26] | Activity [27] | Activity [28] | Activity [29] | Activity [30] | Activity [31] | Activity [32] | Activity [33] | Activity [34]
13.7 mm: inhibition zone (IZ) [8]

Cc1cc(C)n(-c2nnc3ncc(SC(C)C)n3n2)n1
256 µg/mL: MIC [12] | MIC [13] | MIC [14] | MIC [15]
512 µg/mL: MIC [16] | MIC [17] | MIC [18] | MIC [19] | MIC [20] | MIC [21] | MIC [22]
221 µM: MIC [10] | MIC [11]
1020 µg/mL: MIC [23]
inactive: Activity [24] | Activity [25] | Activity [26] | Activity [27] | Activity [28] | Activity [29] | Activity [30] | Activity [31] | Activity [32] | Activity [33] | Activity [34]
3.5 µM: MIC [9]
13.3 mm: inhibition zone (IZ) [1]

c1cn(-c2nnc3nccn3n2)cn1
inactive: Activity [35] | Activity [36] | Activity [37] | Activity [38]
32 µg/mL: MIC [12] | MIC [13] | MIC [14] | MIC [15] | MIC [16] | MIC [17] | MIC [18] | MIC [19] | MIC [20] | MIC [21] | MIC [22] | MIC [23]
134 µM: MIC [9] | MIC [11]
12.8 mm: inhibition zone (IZ) [1]
171 µM: MIC [10]
